High-throughput results deposited in PubChem BioAssay by Broad Institute.
An excerpt weighted towards active compounds, which were near 2% of everything screened.
S100A4 inh HTS – blocks human S100A4 binding to myosin IIA peptide; 0.14% of 360,000 active; S100A4/TAMRA-MyoIIA peptide fluorescence polarization; P26447; inhibition, % at 10.7 µM;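 active = mean inhibition of at least 70% across replicates, with every replicate also reaching that level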
Target sequence (P26447 whole entry, looked up): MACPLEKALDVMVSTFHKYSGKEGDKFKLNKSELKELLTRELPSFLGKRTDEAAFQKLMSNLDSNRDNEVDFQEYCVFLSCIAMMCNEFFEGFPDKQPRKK
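Test system – S100A4 monomer (human) · Compound – single-point compound testing · Schedule – 5 min incubation before reading · Probe or stimulus – TAMRA-labelled myosin IIA heavy-chain peptide probe, 5 nM · Benchmarks – neutral control DMSO, positive control TFP · Medium – Calcium-containing HEPES buffer, pH 7.2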
CDK5 p35 inh – inhibitors of human CDK5/p35 kinase | Q00535+Q15078 | Recombinant CDK5/p35, ADP-Glo luminescence, 60 min | inhibition, % at 10 µM | 0.01% of 330,000 active;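 active = highest replicate inhibition of at least 50% and at least 75% of replicates reaching 50%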;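 note: plate controls were DMSO neutral control for no effect and GW8510 at 10 µM for full effect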
Statin myotox sup – suppression of simvastatin myotoxicity; C2C12 myotubes + simvastatin, ATP luminescence, 48 h; scaled: DMSO 0, geranylgeraniol control 100; rescue of ATP level, % at 7.49 µM; 0.78% of 330,000 active;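 active = mean ATP rescue above about 67%, or every replicate alone reaching that limit, limit read from the data, passing the limit was not always enough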;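 note: myotubes were challenged with 10 µM simvastatin during compound exposure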
CAL PDZ FP-1 – human CAL PDZ-peptide interaction inhibition | Q9HD26 | purified CAL PDZ, TMR-peptide fluorescence polarization, 1 h | AID 504414 | inhibition, % at 20 µM | 0.02% of 330,000 active;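 active = highest replicate inhibition of at least 40%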;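 note: plate controls were DMSO neutral control wells for no effect and unlabeled competitor peptide control wells for full effect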
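Material: tagged CAL PDZ protein CerCALP, purified; buffer or medium: sodium phosphate/NaCl buffer pH 7.4 with TCEP, IgG, Thesit; also added: fluorescent TMR peptide probe; schedule: 1 h incubation at room temperature before polarization reading; technique: fluorescence polarization from S- and P-plane intensities, G-factor corrected; control set: unlabelled peptide and DMSO controls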
CAL PDZ FP-2 – blocks peptide binding to the human CAL PDZ domain; inhibition, % at 24.9 µM; 0.92% of 300,000 active; purified CAL PDZ, TMR-peptide fluorescence polarization, 1 h;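 active = mean inhibition of at least 30% with at least half of replicates also reaching 30%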;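 note: 0% = DMSO neutral control and 100% = excess unlabeled competitor peptide PRC23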
dFosB act – activators of mouse delta FosB homodimer; purified delta FosB, TAMRA-CDK5 oligo fluorescence polarization; percent of positive-control signal above neutral wells; P13346; activation, % at 25 µM; 0.99% of 340,000 active;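 active = mean activation above about 17%, with every replicate also reaching it, limit read from the data, passing the limit was not always enough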
Target sequence (P13346 whole entry, looked up): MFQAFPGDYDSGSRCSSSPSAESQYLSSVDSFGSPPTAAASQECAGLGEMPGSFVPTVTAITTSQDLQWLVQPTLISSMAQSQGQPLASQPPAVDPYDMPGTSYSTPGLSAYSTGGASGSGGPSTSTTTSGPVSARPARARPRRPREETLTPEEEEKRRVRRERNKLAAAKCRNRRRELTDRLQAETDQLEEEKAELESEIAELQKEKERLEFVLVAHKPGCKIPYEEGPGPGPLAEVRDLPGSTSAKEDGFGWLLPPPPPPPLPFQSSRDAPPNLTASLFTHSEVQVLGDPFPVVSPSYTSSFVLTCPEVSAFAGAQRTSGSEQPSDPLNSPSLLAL
Active calls of the source: *; / = no result shown.

SMILES | S100A4 inh HTS | CDK5 p35 inh | Statin myotox sup | CAL PDZ FP-1 | CAL PDZ FP-2 | dFosB act
O=C(c1ccc2c3c(cccc13)CC2)C1CCCN(Cc2ccccn2)C1 (stereo not given) | 1 | 1 | -7 | -2 | -1 | 0
COc1ccc(CNC(=O)[C@@H]2CC=C[C@@H]3CCN(Cc4ccc(Cl)c(Cl)c4)C(=O)[C@@H]32)cc1 | 9 | -1 | 23 | 0 | 0 | -12
O=C(NCCC1CCCCN1S(=O)(=O)c1ccccc1)C(=O)NCc1ccccn1 (stereo not given) | -2 | 0 | -5 | 0 | 10 | 7
Nc1ccn(CCCNC2CCN(Cc3ccccc3)CC2)c(=O)n1 | -2 | / | 1 | / | / | /
C[C@H](CO)N1C[C@H](C)[C@H](CN(C)C)Oc2ccc(NC(=O)Cn3cnnn3)cc2C1=O | 2 | / | -6 | / | / | /
COc1ccc(NC(=O)N(C)C[C@H]2Oc3ccc(NS(=O)(=O)c4c(C)noc4C)cc3C(=O)N([C@H](C)CO)C[C@@H]2C)cc1 | -7 | 1 | 124* | 0 | -2 | 2
O=C(NCC1CCCO1)c1ccccc1-c1nc(-c2ccc(F)cc2)no1 (stereo not given) | / | -1 | 49 | -1 | -5 | -4
O=C(CN1C(=O)c2ccccc2C1=O)NNC1=NS(=O)(=O)c2ccccc21 | -5 | -1 | 2 | -1 | 30* | 2
C[C@@H]1CN([C@H](C)CO)C(=O)c2cc(N(C)C)ccc2O[C@@H](C)CCCCO[C@H]1CN(C)C(=O)Nc1cccc2ccccc12 | -5 | / | 34 | / | / | /
COc1ccccc1Oc1ccc(-c2cnc3ccccc3n2)cc1[N+](=O)[O-] | -1 | -1 | / | -1 | 3 | -8
C=CCn1c(SCC(=O)Nc2ccc(N(C)C)cc2)nnc1-c1cccc(C)c1 | / | -1 | 84* | -1 | 3 | -8
CCCNC(=O)N1C[C@H](O)COC[C@@H]2O[C@H](CC(=O)NCCCN3CCOCC3)CC[C@H]21 | 13 | / | -18 | / | / | /
O=C(C[C@H]1CC[C@@H]2[C@H](COC[C@H](O)CN2CCC(F)(F)F)O1)NCc1ccc(Oc2ccccc2)cc1 | / | / | 72* | / | / | /
COCCCn1c(SC(C)C(=O)Nc2c(C)n(C)n(-c3ccccc3)c2=O)n[nH]c1=O (stereo not given) | 0 | 0 | / | 0 | 43* | -4
COc1ccc(C(C)(C)C)cc1NC(=O)COC(=O)C1=NNC(=O)CC1 | -11 | 0 | 19 | 0 | 133* | -4
Cc1ccc(-c2nc(NCc3ccco3)n(S(C)(=O)=O)n2)cc1 | -3 | 0 | 9 | -3 | 1 | -5
CN(C)CCCN(C(=O)c1ccc(S(=O)(=O)N2CCc3ccccc3C2)cc1)c1nc2c(F)cc(F)cc2s1 | / | 0 | -4 | -4 | -1 | 37*
Cc1cc(C)c2nc(N(CCCN(C)C)C(=O)c3ccc4c(c3)OCCO4)sc2c1 | 1 | 0 | -10 | -3 | / | 31*
COCCN(C(=O)CSc1nnc(-c2cccc(C)c2)n1C)c1c(N)n(Cc2ccccc2)c(=O)[nH]c1=O | -7 | 0 | / | -1 | 0 | -6
CCN1CCc2c(OCc3ccc(C(=O)OC)o3)cccc2C1=O | -3 | 1 | / | 9 | -8 | -4
O=C1C[C@@H]2c3c(cccc3CN1Cc1ccc(Cl)cc1)C[C@@H](O)[C@H]2O | -1 | 2 | 119* | -1 | -3 | 10
C[C@H](CO)N1C[C@H](C)[C@@H](CN(C)CC2CC2)Oc2ccc(NS(=O)(=O)c3ccc(Cl)cc3)cc2CC1=O | -46 | / | -1 | / | / | /
C[C@H]1CN([C@@H](C)CO)C(=O)Cc2cc(NS(=O)(=O)c3cccs3)ccc2O[C@H]1CN(C)C(=O)Nc1ccccc1 | -5 | / | -8 | / | / | /
Cc1ccc(-c2nc3ncccc3o2)cc1NC(=O)c1sc2ccccc2c1Cl | 0 | 2 | -135 | -1 | -4 | -2
CCN(CC)c1ccc(N2C(=O)CSC2=S)cc1 | -26 | -1 | 6 | -4 | 45* | 8
CSc1nsc(/C=C/Nc2ccc(Cl)cc2)c1C#N | / | 0 | 125* | 0 | 1 | -21
O=C(CCc1ccccc1)Nc1ccc(N2CCOCC2)cc1 | / | -2 | -4 | -3 | -1 | -5
NC(=O)CC(NC(=O)Cc1cccc2ccccc12)c1ccc(NCc2ccccn2)c([N+](=O)[O-])c1 (stereo not given) | -2 | -1 | 17 | 0 | 32* | -4
Cc1ccsc1C(=O)NNC(=O)c1cccc(S(=O)(=O)N2CCCC2)c1 | -3 | 1 | -6 | 0 | 83* | 3
